Screening results from PubChem BioAssay.
PLCg1 inh = inhibitors of human phospholipase C gamma1; AID 720700; purified PLC-gamma1, fluorogenic substrate, fluorescence; inhibition, % at 12.2 µM; P19174; 370,000 compounds, 0.84% hits; in the data active = inhibition above about 9.5%
TbMetRS inhib = blocks T. brucei methionyl-tRNA synthetase activity | purified T. brucei MetRS, ATP depletion, Kinase-Glo luminescence | inhibition, % at 11.9 µM | 360,000 compounds, 0.4% hits;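 active = inhibition above a per-plate cutoff of the control wells' mean inhibition plus 3 SD, cut at about 5.5% in these data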
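Dosing: 11.9 µM compound single dose, 0.9% DMSO; Assay system: purified T. brucei MetRS enzyme; Measured by: Kinase-Glo luciferase luminescence reporting remaining unconsumed ATP; Schedule: 15 min plus 2 h at 25 °C.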
ADAM10 inh = inhibits human ADAM10; O14672; recombinant ADAM10, EDANS/DABCYL FRET peptide cleavage, 3 h; inhibition, % at 7 µM; 370,000 compounds, 0.62% hits;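 active = inhibition above a per-campaign cutoff equal to the mean of compounds falling between control-based bounds plus 3 SD, cut at about 20% in these data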
Target sequence (O14672 214-748 limits assumed): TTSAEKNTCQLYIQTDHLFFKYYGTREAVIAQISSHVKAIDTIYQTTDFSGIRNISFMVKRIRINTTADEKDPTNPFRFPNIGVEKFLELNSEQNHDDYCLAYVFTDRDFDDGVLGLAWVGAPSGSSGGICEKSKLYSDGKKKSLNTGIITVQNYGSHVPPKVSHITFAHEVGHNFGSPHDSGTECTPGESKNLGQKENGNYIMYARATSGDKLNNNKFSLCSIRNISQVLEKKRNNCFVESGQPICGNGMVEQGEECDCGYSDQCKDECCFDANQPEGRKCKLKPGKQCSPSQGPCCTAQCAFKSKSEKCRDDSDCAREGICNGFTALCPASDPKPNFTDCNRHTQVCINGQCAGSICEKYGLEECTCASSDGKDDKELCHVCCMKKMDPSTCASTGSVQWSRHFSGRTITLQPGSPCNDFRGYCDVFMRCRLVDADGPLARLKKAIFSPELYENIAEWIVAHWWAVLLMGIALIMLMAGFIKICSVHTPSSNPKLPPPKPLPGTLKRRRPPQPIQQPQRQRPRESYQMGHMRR
PLCb3 inh = PLC-beta3 (human) inhibition, primary screen; Purified PLC-beta3, fluorogenic substrate, fluorescence; inhibition, % at 12.2 µM; AID 720704; 370,000 compounds, 0.18% hits; Q01970; in the data active = inhibition above about 11%
ADAM17 inh = ADAM17 inhibition, QFRET primary screen; 370,000 compounds, 0.83% hits; P78536; AID 720648; recombinant ADAM17, EDANS/DABCYL FRET peptide cleavage; inhibition, % at 6.95 µM;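 active = inhibition above the mean of compounds lying between control limits plus 3 SD, set per campaign, cut at about 8.5% in these data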
ADAM10 confirm = human ADAM10 inhibition, confirmation | shares compounds with ADAM10 inh | ADAM10 QFRET peptide cleavage, EDANS fluorescence | inhibition, % at 6.95 µM | 2,100 compounds, 1% hits | AID 743208;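 active = inhibition above about 20% chosen separately for each screening run, limit read from the data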
ADAM17 ctr = inhibits human ADAM17 in ADAM10 exosite counter-screen; shares compounds with ADAM10 inh; ADAM17 QFRET peptide cleavage, EDANS fluorescence; inhibition, % at 6.95 µM; 2,100 compounds, 0.5% hits;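 active = mean triplicate inhibition above the solvent-only control wells' mean plus 3 SD, cut at about 12% in these data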
ADAM10 ctr = inhibits human ADAM10 in ADAM17 exosite counter-screen. 2,900 compounds, 47% hits. inhibition, % at 6.95 µM. recombinant ADAM10, EDANS/DABCYL FRET peptide cleavage, 3 h. shares compounds with ADAM17 inh;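 active = mean inhibition over the triplicate runs exceeds the activity threshold set in the earlier primary screen, cut at about 20% in these data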
ADAM17 confirm = confirmation of inhibitors of human ADAM17 | shares compounds with ADAM17 inh | inhibition, % at 6.95 µM | 2,900 compounds, 65% hits | recombinant ADAM17, EDANS/DABCYL QFRET peptide cleavage;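 active = mean inhibition across replicates above the hit cutoff set in the primary screen, cut at about 8.5% in these data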
Of the large screens only hits and unclear results are named; the others gave an inactive call (follow-up assays come after a bar, where shown). Most compounds without a hit are left out; they make up all but 2.3% or so of the library.

COc1ccc(C(CC(=O)c2ccc(C)cc2)Nc2ccc([N+](=O)[O-])cc2)cc1 (configuration not stated)	ADAM10 inh 20, ADAM17 inh 14 | ADAM10 confirm inactive | ADAM17 ctr inactive | ADAM10 ctr inactive | ADAM17 confirm 13
Cc1ccc(NC(=O)Cc2ccc(Cl)c(Cl)c2)cc1S(=O)(=O)N(C)C	ADAM10 inh 28.4, ADAM17 inh 14.7 | ADAM10 confirm inactive | ADAM17 ctr inactive | ADAM10 ctr inactive | ADAM17 confirm 9.6
CN1C(=O)SC(Nc2ccc(F)cc2)C1=O (configuration not stated)	none
CCOc1cc(CNCCc2ccc(S(N)(=O)=O)cc2)ccc1OCC(=O)NC(C)(C)C	none
CCCCCCCC/C=C\CCCCCCCC(=O)NCCc1ccc(O)c(O)c1	ADAM10 inh 28, ADAM17 inh 13 | ADAM10 confirm inactive | ADAM17 ctr inactive | ADAM10 ctr 26 | ADAM17 confirm 17
Cc1cccc(-n2ncc3c(NCc4cccs4)ncnc32)c1	ADAM10 inh 23.4, ADAM17 inh 12.0 | ADAM10 confirm inactive | ADAM17 ctr inactive | ADAM10 ctr inactive | ADAM17 confirm 9.6
Cc1ccc(NS(=O)(=O)c2ccc(Cl)c(NC(=S)NC(=O)C3CCCCC3)c2)cc1Cl	ADAM10 inh 27, ADAM17 inh 13 | ADAM10 confirm inactive | ADAM17 ctr inactive | ADAM10 ctr 46 | ADAM17 confirm 27
Cc1ccc(S(=O)(=O)NCC2Cc3ccccc3N2S(=O)(=O)c2ccc(C)cc2)cc1 (configuration not stated)	ADAM10 inh 22, ADAM17 inh 9.2 (no result: TbMetRS inhib) | ADAM10 confirm inactive | ADAM17 ctr inactive | ADAM10 ctr 39 | ADAM17 confirm 17
Cc1ccc(C(=O)C2COC(=O)C2)cc1 (configuration not stated)	none
CC1(C)Oc2ccc(C(=O)N/N=C/c3ccc(O)cc3)cc2NC1=O	none
COc1cc2c(cc1NC(=O)C(C)Sc1ccc(NC(C)=O)cc1)oc1ccccc12 (configuration not stated)	ADAM10 inh 47, ADAM17 inh 22 | ADAM10 confirm inactive | ADAM17 ctr inactive | ADAM10 ctr 32 | ADAM17 confirm 18
Cc1cccc(OCCCSc2nc3ccccc3[nH]2)c1	ADAM10 inh 21.2, ADAM17 inh 10.1 | ADAM10 confirm inactive | ADAM17 ctr inactive | ADAM10 ctr inactive | ADAM17 confirm 9.8
COc1ccc(CCC[C@H](CCC(=O)N(c2ccccc2)c2ccccc2)CCc2ccccc2)cc1	none (no result: TbMetRS inhib)
O=C1CC(c2nc3ccccc3[nH]2)CN1c1ccccc1F (configuration not stated)	none
CCc1cccc2c(C(=O)CN3C(=O)NC(C)(c4cccc5ccccc45)C3=O)c[nH]c12 (configuration not stated)	ADAM10 inh 30, ADAM17 inh 9.6 | ADAM10 confirm inactive | ADAM17 ctr inactive | ADAM10 ctr 28 | ADAM17 confirm 16
Cc1cc(C)cc(NC(=O)C2(c3ccccc3)CC2(Cl)Cl)c1 (configuration not stated)	ADAM10 inh 20.4, ADAM17 inh 9.9 | ADAM10 confirm inactive | ADAM17 ctr inactive | ADAM10 ctr inactive | ADAM17 confirm 9.6
CC(C)C[C@H](NC(=O)c1[nH]cnc1C(=O)N[C@@H](C)C(=O)OCc1ccccc1)C(=O)OC(C)(C)C	ADAM10 inh 29, ADAM17 inh 14 | ADAM10 confirm inactive | ADAM17 ctr inactive | ADAM10 ctr 39 | ADAM17 confirm 21
COC(=O)C1CN(Cc2ccccc2)CCS(=O)(=O)N1Cc1cccc(Cl)c1 (configuration not stated)	none (no result: TbMetRS inhib)
CCCCCCCC/C=C\CCCCCCCC(=O)NCCO	none
